Experimental findings from ChEMBL document CHEMBL4350958, “Rational Design of Short Peptide Variants by Using Kunitzin-RE, an Amphibian-Derived Bioactivity Peptide, for Acquired Potent Broad-Spectrum Antimicrobial and Improved Therapeutic Potential of Commensalism Coinfection of Pathogens” (J Med Chem, 2019) are described below.

≈ marks a conversion by molar mass, not a printed value. Calls of active or inactive are those of the source. The calls are words filed in the database; no cut-off is given here.

In assay [1] the test system is Candida tropicalis. In words: Fungicidal activity against Candida tropicalis cgmcc2.1975 incubated for 48 hrs followed by replating on YM agar plate and measured after 48 hrs. In kind it is functional. The procedure, abridged: (§1)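 Yeast diluted in MOPS-buffered RPMI 1640 to (0.5–1) × 10^3 CFU/mL (CLSI M27-A2, modified) and mixed 1:1 with peptide serially diluted in 0.2% BSA. After 48 h at 28 °C, 50 μL per well was plated on YM agar and incubated 48 h at 28 °C. MFC taken as the lowest concentration killing ≥99.9% of cells. Three or more independent experiments, triplicate wells.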

The test system of assay [2] is Candida albicans. In words: Antifungal activity against Candida albicans cgmcc2.2086 infected in C57BL/6 mouse model of keratitis assessed as appearance of transparent irises at 1 mg/ml administered as topical eye drop every 5 mins for first 4 hrs and every 30 mins for next 7 hrs measured post-last dose. In kind it is functional, organism-based.
For assay [3], the system named is Candida albicans. In words: Antifungal activity against Candida albicans cgmcc2.2086 infected in C57BL/6 mouse model of keratitis assessed as reduction in fungal colonies in eyeballs at 1 mg/ml administered as topical eye drop every 5 mins for first 4 hrs and every 30 mins for next 7 hrs measured post-last dose by agar plate method relative to control. In kind it is functional. Also on record: scale not given: the % may be the effect or the level left.

In assay [4] the test system is Candida albicans. The experiment in a line: Antifungal activity against Candida albicans cgmcc2.2086 infected in C57BL/6 mouse model of keratitis assessed as reduction in fungal hyphae extention into corneal stroma at 1 mg/ml administered as topical eye drop every 5 mins for first 4 hrs and every 30 mins for next 7 hrs measured post-last dose by periodic acid schiff staining-based histological analysis. In kind it is functional, organism-based.

Assay [5] relates to Candida albicans. In words: Antifungal activity against Candida albicans cgmcc2.2086 infected in C57BL/6 mouse model of keratitis assessed as reduction in clinical score at 1 mg/ml administered as topical eye drop every 5 mins for first 4 hrs and every 30 mins for next 7 hrs measured post-last dose. In kind it is functional, organism-based.
In assay [6] the test system is Candida albicans. In words: Antifungal activity against Candida albicans cgmcc2.2086 infected in C57BL/6 mouse model of keratitis assessed as reduction in fungal hyphae infiltration into corneal stroma at 1 mg/ml administered as topical eye drop every 5 mins for first 4 hrs and every 30 mins for next 7 hrs measured post-last dose by periodic acid schiff staining-based histological analysis. In kind it is functional, organism-based.

For assay [7], the system named is Candida parapsilosis. In words: Antifungal activity against Candida parapsilosis cgmcc2.3989 measured after 48 hrs by broth microdilution method. In kind it is functional. To be noted: Lodderomyces parapsilosis, cgmcc2.3989, 48 h. The procedure, abridged:
(§2)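 Modified CLSI M27-A2 microdilution. Yeast colonies were diluted in MOPS-buffered RPMI 1640 to a final (0.5–1) × 10^3 CFU mL−1 and mixed with an equal volume of peptide serially diluted in 0.2% BSA. After 48 h at 28 °C, MIC was read at A492 as the lowest concentration inhibiting 95% of growth. At least three independent experiments, each with three technical replicates.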
A general note: In broth dilution the organism is exposed to a series of concentrations in liquid medium.

The test system of assay [8] is Candida parapsilosis. The experiment in a line: Fungicidal activity against Candida parapsilosis cgmcc2.3989 incubated for 48 hrs followed by replating on YM agar plate and measured after 48 hrs. In kind it is functional. The procedure, abridged:
as §1

Assay [9] deals with Candida tropicalis. In words: Antifungal activity against Candida tropicalis cgmcc2.1975 measured after 48 hrs by broth microdilution method. In kind it is functional. The following applies: cgmcc2.1975, 48 h. The procedure, abridged:
as §2

The subject of assay [10] is Candida albicans. The experiment in a line: Fungicidal activity against Candida albicans cgmcc2.2086 incubated for 48 hrs followed by replating on YM agar plate and measured after 48 hrs. In kind it is functional. A digest of the protocol:
as §1

The subject of assay [11] is Candida albicans. In words: Antifungal activity against Candida albicans cgmcc2.2086 infected in C57BL/6 mouse model of keratitis assessed as appearance of transparent corneas at 1 mg/ml administered as topical eye drop every 5 mins for first 4 hrs and every 30 mins for next 7 hrs measured post-last dose. In kind it is functional, organism-based.
The subject of assay [12] is Candida albicans. The experiment in a line: Antifungal activity against Candida albicans cgmcc2.2086 measured after 48 hrs by broth microdilution method. In kind it is functional. To be noted: cgmcc2.2086, 48 h. The procedure, abridged:
as §2

Regarding `C[C@@H]1[C@H](O)[C@@H](C)/C=C/C=C/C=C/C=C/C=C/C=C/C=C/[C@H](O[C@@H]2O[C@H](C)[C@@H](O)[C@H](N)[C@@H]2O)C[C@@H]2O[C@](O)(C[C@@H](O)C[C@@H](O)[C@H](O)CC[C@@H](O)C[C@@H](O)CC(=O)O[C@H]1C)C[C@H](O)[C@H]2C(=O)O` [AMPHOTERICIN B], the “MFC<=99.9” value in the assay on Candida tropicalis [1] was 2 µM (≈ 1.85 µg/mL); in the assay with Candida parapsilosis [8], 4 µM (≈ 3.7 µg/mL); in the assay with Candida albicans [10], 2 µM (≈ 1.85 µg/mL). In addition, the result in the assay with Candida albicans [2], in the assay on Candida albicans [4], with Candida albicans [5], in the assay on Candida albicans [6] and in the assay on Candida albicans [11] was Active. The Activity entry in the assay with Candida albicans [3] was “<=80%”. In addition, the MIC95 against Candida parapsilosis [7] was found to be 2 µM (≈ 1.85 µg/mL); against Candida tropicalis [9] it was 1 µM (≈ 0.924 µg/mL); in the assay on Candida albicans [12], 1 µM (≈ 0.924 µg/mL).
